Results from ChEMBL document CHEMBL1136442, “New anti-malarial peroxides with in vivo potency derived from spongean metabolites” (Bioorg Med Chem Lett, 2003).

What was measured:
[1] = test system: KB 3-1; experiment: In vitro antimalarial activity against KB 3-1; type: functional, cell-based; details: Homo sapiens
Summary of the method: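 Cytotoxicity was measured by colorimetric MTT assay, with mitomycin C as positive control.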

[2] = test system: Mus musculus; experiment: Survival days of the treated animal to that of control animal at a dose of 10 mg/kg; type: functional
[3] = Selectivity index was determined; type: functional
[4] = test system: Plasmodium falciparum; experiment: In vitro anti-malarial activity against Plasmodium falciparum; type: functional, organism-based
Summary of the method: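 FCR3 strain (cycloguanil-resistant, Gambia) was sorbitol-synchronized and plated at ring stage (0.55% parasitemia, 2% hematocrit). Compound was added from DMSO stock diluted in complete medium (1% DMSO final). After 48 h at 37 °C, proliferation was scored on Giemsa smears, 10,000 erythrocytes per film, in triplicate. Quinine was the reference.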

[5] = test system: Mus musculus; experiment: In vivo anti-malarial activity against Plasmodium berghei
[6] = organism: Mus musculus; experiment: In vitro anti-malarial activity in mice (Mus musculus) serum after 24 hr; type: functional, organism-based

Structure (SMILES) | IC50 [1] [nM] | T/C [2] | Selectivity index [3] | IC50 [4] [nM] | ED50 [5] [mg/kg] | IC50 [6] [nM]
CCCCCC1(OC)CCC(CC(=O)NCC)OO1 (centres undefined) | 14000 | 125 | 25 | 540 | 11 | 
C[C@@H]1CC[C@H]2[C@@H](C)C(=O)O[C@@H]3O[C@@]4(C)CC[C@@H]1[C@]32OO4 [ARTEMISININ] |  |  |  |  | 5 | 
CCCCCC1(OC)CCC(CC(=O)O)OO1 (centres undefined) |  |  |  |  |  | > 1200
CCCCCC1(OC)CCC(CC(=O)OC)OO1 (centres undefined) |  | 81 | 360 |  | > 30 | 
CCCCCC1(OC)CCC(CC(=O)NCCC)OO1 (centres undefined) | 12000 | 138 | 39 | 310 | 9.3 | 
CCCCCC1(OC)CCC(CC(=O)NC)OO1 (centres undefined) | 5200 | 118 | 10 | 520 |  | 
CCCCCC1(OC)CCC(CC(=O)N(C)C)OO1 (centres undefined) | 4000 | 95 | 13 | 310 | 13 | 
CCCCCC1(OC)CCC(CC(=O)N(CC)CC)OO1 (centres undefined) | 13000 | 118 | 27 | 490 | 20 | 
